# Key:
# Format in all cases: functional
# [1] = tested on: PC-3; test: Cytotoxicity against human PC3 cells assessed as cellular growth at 10 uM after 48 hrs by SRB assay
# How it was run: (§1)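 NCI-60 panel lines grown in RPMI 1640 with 5% FBS and 2 mM L-glutamine. Plated at 5000–40,000 cells/well and preincubated 24 h at 37 °C, 5% CO₂, with time-zero plates fixed in TCA. Compounds, dissolved in DMSO and diluted in medium, were applied for 48 h. Cells were TCA-fixed (10% final for adherent, 16% for suspension) and stained with 0.4% SRB in 1% acetic acid. Dye was solubilised in 10 mM Tris base and read at 515 nm; growth was expressed as a percentage of untreated control.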
# [2] = tested on: SF-268; test: Cytotoxicity against human SF268 cells assessed as cellular growth at 10 uM after 48 hrs by SRB assay; how it was run: as §1
# [3] = tested on: RPMI-8226; test: Cytotoxicity against human RPMI8226 cells assessed as cellular growth at 10 uM after 48 hrs by SRB assay; how it was run: as §1
# [4] = tested on: A549; test: Cytotoxicity against human A549 cells assessed as cellular growth at 10 uM after 48 hrs by SRB assay
# How it was run: (§2)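 NCI60 single-dose screen of cells in RPMI 1640 with 5% FBS and 2 mM L-glutamine, preincubated 24 h at 37 °C, 5% CO₂. Cells were then exposed 48 h to compound added from DMSO stock. TCA-fixed, stained with 0.4% SRB in 1% acetic acid, dye solubilised in 10 mM Tris base and read at 515 nm. Growth is given as percent of untreated control.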
# [5] = tested on: HCT-116; test: Cytotoxicity against human HCT116 cells assessed as cellular growth at 10 uM after 48 hrs by SRB assay; how it was run: as §2
# [6] = tested on: NCI-H460; test: Cytotoxicity against human NCI-H460 cells assessed as cellular growth at 10 uM after 48 hrs by SRB assay; how it was run: as §1
# [7] = tested on: SNB-19; test: Cytotoxicity against human SNB19 cells assessed as cellular growth at 10 uM after 48 hrs by SRB assay; how it was run: as §1
# [8] = tested on: UACC-62; test: Cytotoxicity against human UACC62 cells assessed as cellular growth at 10 uM after 48 hrs by SRB assay; how it was run: as §1
# [9] = tested on: OVCAR-4; test: Cytotoxicity against human OVCAR4 cells assessed as cellular growth at 10 uM after 48 hrs by SRB assay; how it was run: as §1
# [10] = tested on: OVCAR-8; test: Cytotoxicity against human OVCAR8 cells assessed as cellular growth at 10 uM after 48 hrs by SRB assay; how it was run: as §1
# [11] = tested on: ACHN; test: Cytotoxicity against human ACHN cells assessed as cellular growth at 10 uM after 48 hrs by SRB assay; how it was run: as §2
# [12] = tested on: SNB-19; test: Antitumor activity against human SNB19 cells after 48 hrs by SRB assay; settings: SNB-19, 48 h
# How it was run: (§3)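 NCI60 panel cells grown in RPMI 1640 with 5% FBS and 2 mM L-glutamine, plated at 5000–40,000 cells/well and preincubated 24 h at 37 °C, 5% CO₂. Compound was added from DMSO at five concentrations, 10-fold or 1/2 log dilutions, then incubated 48 h.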
# [13] = tested on: 786-0; test: Antitumor activity against human 786-0 cells after 48 hrs by SRB assay; settings: 786-0, 48 h
# How it was run: (§4)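 NCI60 panel in RPMI 1640 with 5% FBS and 2 mM L-glutamine. Cells were plated at 5000–40,000/well by doubling time, held 24 h, then time-zero plates were TCA-fixed. Five concentrations (10-fold or half-log dilutions of DMSO stocks) were applied for 48 h at 37 °C, 5% CO2. Cells were fixed with cold TCA (10% final adherent, 16% suspension) and stained with 0.4% SRB. Bound dye was dissolved in 10 mM Tris and read at 515 nm. GI50, TGI and LC50 were calculated per line.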
# [14] = tested on: MCF7; test: Antitumor activity against human MCF7 cells after 48 hrs by SRB assay; settings: MCF7, 48 h; how it was run: as §4
# [15] = tested on: SN12C; test: Antitumor activity against human SN12C cells after 48 hrs by SRB assay; how it was run: as §3
# [16] = tested on: CAKI-1; test: Antitumor activity against human Caki1 cells after 48 hrs by SRB assay; settings: CAKI-1, 48 h; how it was run: as §4
# [17] = tested on: ACHN; test: Antitumor activity against human ACHN cells after 48 hrs by SRB assay; how it was run: as §4
# [18] = tested on: A498; test: Antitumor activity against human A498 cells after 48 hrs by SRB assay; settings: A498, 48 h; how it was run: as §4
# [19] = tested on: SK-OV-3; test: Antitumor activity against human SKOV3 cells after 48 hrs by SRB assay; settings: SK-OV-3, 48 h; how it was run: as §3
# [20] = tested on: HCC 2998; test: Antitumor activity against human HCC2998 cells after 48 hrs by SRB assay; settings: HCC 2998, 48 h; how it was run: as §4
# [21] = tested on: NCI-H322M; test: Antitumor activity against human NCI-H322M cells after 48 hrs by SRB assay; how it was run: as §4
# [22] = tested on: A549; test: Antitumor activity against human A549 cells after 48 hrs by SRB assay; settings: A549, 48 h; how it was run: as §4
# [23] = tested on: RPMI-8226; test: Antitumor activity against human RPMI8226 cells after 48 hrs by SRB assay; settings: RPMI-8226, 48 h; how it was run: as §4
# [24] = read-out: LC50 (the source's name)
# [25] = read-out: pLC50 (the source's name) (converted)
compound,measurement,setting,value
COc1ccc(/C(=C2/O[C@@H]([C@H]3COC(C)(C)O3)[C@H]3OC(C)(C)O[C@@H]23)c2cc(OC)c(OC)c(OC)c2)cc1O,Activity,[1],30.63%
same,Activity,[2],36.3%
same,Activity,[3],63.56%
same,Activity,[4],84.24%
same,Activity,[5],53.99%
same,Activity,[6],79.36%
same,Activity,[7],47.41%
same,Activity,[8],93.16%
same,Activity,[9],99.15%
same,Activity,[10],68.27%
same,Activity,[11],44.73%
same,GI50,[12],4.28 µM
same,TGI,[12],> 100 µM
same,CC50,[12]; [24],> 100 µM
same,GI50,[13],21.2 µM
same,LC50,[13],> 100 µM
same,TGI,[13],60.6 µM
same,GI50,[14]; read-out: GI50,3.76 µM
same,CC50,[14]; [24],> 100 µM
same,TGI,[14]; read-out: TGI,> 100 µM
same,GI50,[14]; read-out: pGI50 (converted),3.8 µM
same,CC50,[14]; [25],> 100 µM
same,TGI,[14]; read-out: pTGI (converted),> 100 µM
same,GI50,[15]; read-out: GI50,5.82 µM
same,CC50,[15]; [24],> 100 µM
same,TGI,[15]; read-out: TGI,> 100 µM
same,GI50,[15]; read-out: pGI50 (converted),5.62 µM
same,CC50,[15]; [25],> 100 µM
same,TGI,[15]; read-out: pTGI,> 100 µM
same,GI50,[16]; read-out: GI50,3.73 µM
same,CC50,[16]; [24],29.8 µM
same,TGI,[16]; read-out: TGI,> 100 µM
same,GI50,[16]; read-out: pGI50 (converted),37.2 µM
same,CC50,[16]; [25],> 100 µM
same,TGI,[16]; read-out: pTGI (converted),> 100 µM
same,GI50,[17]; read-out: GI50,9.31 µM
same,CC50,[17]; [24],> 100 µM
same,TGI,[17]; read-out: TGI,> 100 µM
same,GI50,[17]; read-out: pGI50 (converted),9.33 µM
same,CC50,[17]; [25],> 100 µM
same,TGI,[17]; read-out: pTGI,> 100 µM
same,GI50,[18]; read-out: GI50,3.57 µM
same,CC50,[18]; [24],> 100 µM
same,TGI,[18]; read-out: TGI,> 100 µM
same,GI50,[18]; read-out: pGI50 (converted),35.5 µM
same,CC50,[18]; [25],> 100 µM
same,TGI,[18]; read-out: pTGI (converted),> 100 µM
same,GI50,[19]; read-out: GI50,4.11 µM
same,CC50,[19]; [24],> 100 µM
same,TGI,[19]; read-out: TGI,3.85 µM
same,GI50,[19]; read-out: pGI50 (converted),4.68 µM
same,CC50,[19]; [25],> 100 µM
same,TGI,[19]; read-out: pTGI (converted),18.6 µM
same,GI50,[20]; read-out: GI50,1.32 µM
same,CC50,[20]; [24],> 100 µM
same,TGI,[20]; read-out: TGI,> 100 µM
same,GI50,[20]; read-out: pGI50 (converted),20.9 µM
same,CC50,[20]; [25],> 100 µM
same,TGI,[20]; read-out: pTGI (converted),> 100 µM
same,GI50,[21]; read-out: GI50,6.58 µM
same,CC50,[21]; [24],> 100 µM
same,TGI,[21]; read-out: TGI,> 100 µM
same,GI50,[21]; read-out: pGI50 (converted),6.61 µM
same,CC50,[21]; [25],> 100 µM
same,TGI,[21]; read-out: pTGI,> 100 µM
same,GI50,[22]; read-out: GI50,2.32 µM
same,CC50,[22]; [24],> 100 µM
same,TGI,[22]; read-out: TGI,> 100 µM
same,GI50,[22]; read-out: pGI50 (converted),23.4 µM
same,CC50,[22]; [25],> 100 µM
same,TGI,[22]; read-out: pTGI (converted),> 100 µM
same,LC50 (concentration killing 50% of starting cells),[23],> 100 µM
same,GI50,[23]; read-out: GI50,4.63 µM
same,TGI,[23]; read-out: TGI,> 100 µM
same,GI50,[23]; read-out: pGI50 (converted),4.68 µM
same,CC50,[23]; [25],> 100 µM
same,TGI,[23]; read-out: pTGI (converted),> 100 µM
